Activity calls are given as the source filed them.

The nature of data set [1]: Cytotoxicity against African green monkey BSC1 cells after 24 to 72 hrs by light microscopic analysis. In kind it is cell-based, BSC-1. To be noted: chlorocebus aethiops. Put shortly: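 BSC-1 monkey kidney cells incubated with drug at 37 °C, dissolved in 10% Me₂SO in water. Cell destruction was scored by light microscopy at 24, 48 and 72 h. Toxicity was defined as cell death within 2 days. The maximal nontoxic concentration is the nontoxic level whose twofold increase causes toxicity.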

Data set [2] concerns Human alphaherpesvirus 1. In words: Antiviral activity against Herpes simplex virus 1 HF infected in African green monkey BSC1 cells assessed as inhibition of viral progeny production at 200 ug/ml after 20 to 24 hrs by plaque reduction assay relative to control. In kind it is functional. To be noted: Human alphaherpesvirus 1, HF, BSC-1. The procedure, abridged:
(§1)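 BSC-1 monkey kidney monolayers in DMEM with 10% fetal bovine serum, infected with HSV-1 strain HF at 10 pfu/cell. Drug, in 10% Me2SO in water, added at infection at the highest noncytotoxic concentration. Cultures held 20–24 h at 37 °C, then sonicated. Progeny titred by plaque assay on BSC-1 (3 h adsorption, agar overlay, 72 h, gentian violet). Inhibition is plaque count with drug versus without.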

The test system of data set [3] is BSC-1. Put plainly: Inhibition of Herpes simplex virus 1 HF DNA polymerase-mediated DNA synthesis in African green monkey BSC1 cell nucleus at 200 ug/ml after 60 mins by [3H]-TTP incorporation assay relative to control. Type of data set: cell-based. To be noted: Human alphaherpesvirus 1. Put shortly:
(§2)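 Nuclei were taken from BSC-1 cells 20 h after HSV-1 infection by Dounce homogenization and low-speed spin. They were washed and incubated with drug for 60 min at 37 °C: 8 × 10⁶ nuclei, 80 mM K phosphate pH 7.4, 250 mM sucrose, 6 mM MgCl₂, 0.4 mM CaCl₂, 0.04 mM dATP/dGTP/dCTP, [³H]TTP, 1 mM ATP, PEP/pyruvate kinase, 5 mM EGTA. Read-out was TCA-precipitable radioactivity.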

Data set [4] concerns BSC-1. In words: Inhibition of Herpes simplex virus 1 HF DNA polymerase-mediated DNA synthesis in African green monkey BSC1 cell nucleus at 400 ug/ml after 60 mins by [3H]-TTP incorporation assay relative to control. Type of data set: cell-based. To be noted: Human alphaherpesvirus 1. Put shortly:
as §2

Data set [5] concerns BSC-1. Put plainly: Inhibition of Herpes simplex virus 1 HF DNA polymerase-mediated DNA synthesis in African green monkey BSC1 cell nucleus after 60 mins by [3H]-TTP incorporation assay relative to control. Type of data set: cell-based. To be noted: Human alphaherpesvirus 1. The procedure, abridged:
as §2

Data set [6] relates to Human alphaherpesvirus 1. In words: Antiviral activity against Herpes simplex virus 1 HF infected in African green monkey BSC1 cells assessed as inhibition of viral progeny production at 50 ug/ml after 20 to 24 hrs by plaque reduction assay relative to control. In kind it is functional. To be noted: Human alphaherpesvirus 1, HF, BSC-1. Put shortly:
as §1

For data set [7], the system named is BSC-1. In words: Inhibition of Herpes simplex virus 1 HF DNA polymerase-mediated DNA synthesis isolated from virus-infected African green monkey BSC1 cells at 25 to 400 ug/ml by [3H]-TTP incorporation assay. Type of data set: cell-free. To be noted: Human alphaherpesvirus 1. The procedure, abridged: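 HSV DNA polymerase came from nuclear extracts of BSC-1 cells 12 h post-infection, via 70% ammonium sulfate precipitation and sucrose gradients. Assay: 250 mM KCl, 2 mM MgCl₂, 0.05 mM dGTP/dATP/dCTP, 0.01 mM TTP plus [³H]TTP, 500 µg/mL activated calf thymus DNA, 10 mM Tris-HCl pH 8.1, 0.5 µg/mL BSA. Inhibition relative to drug-free reactions.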

Data set [8] concerns BSC-1. In words: Inhibition of Herpes simplex virus 1 HF DNA polymerase-mediated DNA synthesis in African green monkey BSC1 cell nucleus at 25 to 300 ug/ml after 60 mins by [3H]-TTP incorporation assay relative to control. In kind it is cell-based. To be noted: Human alphaherpesvirus 1. Put shortly:
as §2

Data set [9] has as its system Human alphaherpesvirus 1. Put plainly: Antiviral activity against Herpes simplex virus 1 HF infected in African green monkey BSC1 cells assessed as inhibition of viral progeny production at 25 ug/ml after 20 to 24 hrs by plaque reduction assay relative to control. Type of data set: functional. To be noted: Human alphaherpesvirus 1, HF, BSC-1. The procedure, abridged: as §1

On to `Cn1cc(NC(=O)c2cc(NC(=O)c3cc(NC=O)cn3C)cn2C)cc1C(=O)NCCC#N`, for which the MNTC in data set [1] is over 200 µg/mL. Besides, the inhibition at 200 µg/mL with Human alphaherpesvirus 1 [2] was 65.5%. In the data set with BSC-1 [3], this compound gave an inhibition of 65%. Besides, the inhibition entry in the data set with BSC-1 [4] is “Active”.
`Cn1cc(NC(=O)c2cc(NC(=O)c3cc([N+](=O)[O-])cn3C)cn2C)cc1C(=O)NCCC(=N)N` gave an MNTC in [1] of over 200 µg/mL. Moreover, in the data set with Human alphaherpesvirus 1 [2], the inhibition at 200 µg/mL was determined as 86.5%. Besides, the “inhibition of viral DNA synthesis (active/not active)” value (“inhibition … (active/not active)” for short) with BSC-1 [5] is “Active”.
`Cn1cc(NC(=O)c2cc(NC(=O)c3cc([N+](=O)[O-])cn3C)cn2C)cc1C(=O)NCC(=N)N` showed an MNTC in [1] of 50 µg/mL. Besides, in the data set on Human alphaherpesvirus 1 [6], the inhibition at 50 µg/mL came to 98.1%. Further, the “inhibition … (active/not active)” value with BSC-1 [5] was “inactive”.
On to `Cn1cc(NC=O)cc1C(=O)Nc1cc(C(=O)Nc2cc(C(=O)Nc3ccccc3C(=N)N)n(C)c2)n(C)c1`, for which the MNTC in data set [1] is over 200 µg/mL. The inhibition at 200 µg/mL in the data set on Human alphaherpesvirus 1 [2] turned out to be 96.7%. In addition, the inhibition in the data set with BSC-1 [3] came to 65%. Besides, the inhibition result with BSC-1 [4] is “Active”.
The like results for `CC(CC(=N)N)NC(=O)c1cc(NC(=O)c2cc(NC(=O)c3cc(NC=O)cn3C)cn2C)cn1C` (stereo not drawn) were, in that order, over 200 µg/mL, 48%, 86% and “Active”.
In turn, `Cn1cc(NC=O)cc1C(=O)Nc1cc(C(=O)Nc2cc(C(=O)Nc3cccc(C(=N)N)c3)n(C)c2)n(C)c1` came in with an MNTC in data set [1] of over 200 µg/mL. Besides, in the data set with Human alphaherpesvirus 1 [2], the inhibition at 200 µg/mL turned out to be 97.1%. In addition, the inhibition in the data set on BSC-1 [3] turned out to be 65%. Besides, the inhibition entry in the data set on BSC-1 [4] and with BSC-1 [7] was “Active” each time.
The compound `Cn1cc(NC=O)cc1C(=O)Nc1cc(C(=O)Nc2cc(C(=O)Nc3ccc(C(=N)N)cc3)n(C)c2)n(C)c1` yielded an MNTC in data set [1] of over 200 µg/mL. In addition, in the data set with Human alphaherpesvirus 1 [2], the inhibition at 200 µg/mL worked out at 76.4%. The compound further had an inhibition with BSC-1 [3] of under 42%. For the same compound, in the data set with BSC-1 [4], the inhibition entry was “Active”.
With `CC(CC#N)NC(=O)c1cc(NC(=O)c2cc(NC(=O)c3cc(NC=O)cn3C)cn2C)cn1C` (stereo not drawn), the MNTC in data set [1] was over 200 µg/mL. The inhibition at 200 µg/mL with Human alphaherpesvirus 1 [2] was 84.6%. Besides, the inhibition in the data set with BSC-1 [3] was under 42%. In addition, the inhibition result with BSC-1 [4] and in the data set on BSC-1 [8] was “Active” in each case.
In turn, `Cn1cc(NC(=O)c2cc(NC(=O)c3cc(NC=O)cn3C)cn2C)cc1C(=O)NCC(=N)N` registered an MNTC in data set [1] of over 200 µg/mL. Besides, in the data set with Human alphaherpesvirus 1 [2], the inhibition at 200 µg/mL came to 61%. The compound also came in with an inhibition in the data set with BSC-1 [3] of 65%. For the same compound, in the data set on BSC-1 [4], the inhibition result was “Active”.
For the compound `Cn1cc(NC(=O)c2cc(NC(=O)c3cc([N+](=O)[O-])cn3C)cn2C)cc1C(=O)Nc1ccc(C(=N)N)cc1`, in data set [1], the MNTC was over 200 µg/mL. Further, the inhibition at 200 µg/mL in the data set on Human alphaherpesvirus 1 [2] was 94.8%. The “inhibition … (active/not active)” value with BSC-1 [5] is “inactive”.
For `Cn1cc(NC(=O)c2cc([N+](=O)[O-])cn2C)cc1C(=O)Nc1cc(C(=O)Nc2ccccc2C(=N)N)n(C)c1`, in that order: over 200 µg/mL, 96.9% and “inactive”.
The like results for `CC(CC(=N)N)NC(=O)c1cc(NC(=O)c2cc(NC(=O)c3cc([N+](=O)[O-])cn3C)cn2C)cn1C` (stereo not drawn) were, in that order, over 200 µg/mL, 93.7% and “Active”.
Regarding `Cn1cc(NC(=O)c2cc(NC(=O)c3cc(NC=O)cn3C)cn2C)cc1C(=O)NCCC(=N)N`, in data set [1], the MNTC amounted to 25 µg/mL. The inhibition at 25 µg/mL in the data set on Human alphaherpesvirus 1 [9] amounted to 99.7%. The inhibition in the data set on BSC-1 [3] was found to be 95%. For the same compound, the inhibition entry in the data set on BSC-1 [4] and in the data set with BSC-1 [7] was “Active” each time.
As for `Cn1cc(NC(=O)c2cc(NC(=O)c3cc([N+](=O)[O-])cn3C)cn2C)cc1C(=O)Nc1cccc(C(=N)N)c1`, the MNTC in [1] is over 200 µg/mL. The inhibition at 200 µg/mL with Human alphaherpesvirus 1 [2] came out at 97.2%. In addition, the “inhibition … (active/not active)” value in the data set with BSC-1 [5] is “inactive”.
